Experiment [1] deals with human serotonin transporter (hSERT) (Homo sapiens, UniProt P31645). The experiment can be described thus: Inhibition of APP+ uptake in hSERT-expressing HEK293 cells. It counts as cell-based. Particulars: inhibition of APP+ (5 μM) uptake. The essentials: (§1)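 Flp-In T-REx HEK293 lines stably carrying hDAT or hSERT, DsRED-transfected, doxycycline-induced (1μg/mL) for three days. Under perfusion in pH 7.3 HEPES-glucose buffer: 10 s buffer, 40 s compound, 30 s APP⁺ (3 μM hDAT; 5 μM hSERT) plus compound. Imaging at ex 460/em 535/50 nm. End-point fluorescence averaged over 30–60 cells per well, one concentration per well, normalised to compound-free wells (≥4 wells/concentration). Dose-response inhibition fit gives IC50.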

Experiment [2] concerns the target human dopamine transporter (hDAT) (Homo sapiens, UniProt Q01959). The experiment can be described thus: Inhibition of APP+ uptake in hDAT-expressing HEK293 cells. The settings on record: for DAT Selectivity: SERT IC50 value ÷ DAT IC50 value; for IC50: hDAT, inhibition of APP+ (3 μM) uptake. The experiment is classed as cell-based. The procedure, abridged: as §1
In experiment [3] the test system is DAT. The settings on record: cited from earlier work; for EC50: DAT releasing agent.
The subject of experiment [4] is DAT. Particulars: binding at DAT; cited from earlier work.

The term IC50 denotes the concentration that inhibits the measured activity by half. One may read the EC50 as the concentration giving half of the maximal effect.

SMILES strings stand for the structures.

Chain of human serotonin transporter (hSERT) (P31645 whole entry, the tested form may be a part): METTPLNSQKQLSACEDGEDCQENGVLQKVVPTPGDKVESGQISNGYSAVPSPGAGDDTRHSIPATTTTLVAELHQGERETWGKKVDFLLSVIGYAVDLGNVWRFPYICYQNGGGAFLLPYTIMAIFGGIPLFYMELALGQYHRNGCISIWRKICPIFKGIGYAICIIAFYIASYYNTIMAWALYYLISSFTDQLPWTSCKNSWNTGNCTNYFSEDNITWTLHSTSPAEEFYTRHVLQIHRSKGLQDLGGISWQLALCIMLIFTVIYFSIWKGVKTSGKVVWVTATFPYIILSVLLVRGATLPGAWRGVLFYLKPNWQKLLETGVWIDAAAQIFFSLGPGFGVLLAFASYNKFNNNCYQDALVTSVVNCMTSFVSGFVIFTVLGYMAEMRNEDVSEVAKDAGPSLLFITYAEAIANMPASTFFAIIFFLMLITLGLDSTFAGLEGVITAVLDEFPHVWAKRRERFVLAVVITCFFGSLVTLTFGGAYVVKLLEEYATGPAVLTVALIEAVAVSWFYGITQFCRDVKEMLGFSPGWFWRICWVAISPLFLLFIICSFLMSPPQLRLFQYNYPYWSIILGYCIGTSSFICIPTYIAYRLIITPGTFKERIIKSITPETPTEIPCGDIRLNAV
Chain of human dopamine transporter (hDAT) (Q01959 whole entry): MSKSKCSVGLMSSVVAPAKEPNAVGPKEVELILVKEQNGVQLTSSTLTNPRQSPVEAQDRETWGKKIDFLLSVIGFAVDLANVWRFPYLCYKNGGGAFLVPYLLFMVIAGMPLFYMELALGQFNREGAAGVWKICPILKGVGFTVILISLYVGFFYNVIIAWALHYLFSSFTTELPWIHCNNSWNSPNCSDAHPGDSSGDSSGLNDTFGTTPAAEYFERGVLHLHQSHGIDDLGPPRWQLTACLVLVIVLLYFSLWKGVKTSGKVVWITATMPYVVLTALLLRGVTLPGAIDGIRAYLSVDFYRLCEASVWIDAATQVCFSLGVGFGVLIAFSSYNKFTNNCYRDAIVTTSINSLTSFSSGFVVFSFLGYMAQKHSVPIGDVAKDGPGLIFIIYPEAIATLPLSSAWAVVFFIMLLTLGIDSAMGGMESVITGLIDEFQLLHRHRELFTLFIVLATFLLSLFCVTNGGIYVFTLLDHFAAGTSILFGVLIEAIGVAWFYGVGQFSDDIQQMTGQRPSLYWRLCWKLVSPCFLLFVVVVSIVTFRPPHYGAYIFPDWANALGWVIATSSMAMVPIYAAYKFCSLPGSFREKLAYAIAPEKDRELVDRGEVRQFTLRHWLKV

The compound `CCCCC(C(=O)c1ccc(Br)cc1)N1CCCC1.Cl` (stereo not drawn) [4-Br α-PHP (8), 1-(4-Bromophenyl)-2-(pyrrolidin-1-yl)hexanone Hydrochloride] gave an IC50 in experiment [1] of 3.61 µM. In addition, in experiment [2], the “DAT Selectivity” value was found to be 28 fold and half-maximal inhibition (IC50) was put at 0.127 µM.
Consider `CNC(C)C(=O)c1ccc(C(F)(F)F)cc1` (centres unmarked) [4-CF3 10, 4-CF3 methcathinone], for which the EC50 with DAT [3] is 2.71 µM.
Regarding `CCCC(C(=O)c1ccc(C(F)(F)F)cc1)N1CCCC1` (centres unmarked) [4-CF3 analogue of 2], the “fold lower affinity at DAT than 2” value with DAT [4] is > 300 fold.
On to `CCCCC(C(=O)c1ccc(C(F)(F)F)cc1)N1CCCC1.Cl` (stereo not drawn) [4-CF3 α-PHP (9), 1-(4-Trifluoromethylphenyl)-2-pyrrolidin-1-yl)hexanone Hydrochloride], for which the IC50 in experiment [1] is 5.79 µM; in experiment [2], 7.5 µM.
For `CCCCC(C(=O)c1ccc(C(F)(F)F)cc1)N1CCCC1.Cl` (stereo not drawn) [4-CF3 α-PHP (9)], in experiment [2], the “DAT Selectivity” value is listed as 0.8 fold.
`CCCCC(C(=O)c1ccc(CC)cc1)N1CCCC1.Cl` (stereo not drawn) [4-CH2CH3 α-PHP (6), 1-(4-Ethylphenyl)-2-(pyrrolidin-1-yl)hexanone Hydrochloride]: the IC50 in experiment [1] was determined as 9.83 µM; in experiment [2], 0.247 µM. Moreover, the “DAT Selectivity” value in experiment [2] is 40 fold.
For the compound `CCCCC(C(=O)c1ccc(C)cc1)N1CCCC1.Cl` (stereo not drawn) [4-CH3 α-PHP (4), 1-(4-Methylphenyl)-2-pyrrolidin-1-yl)hexanone Hydrochloride], the figures for the concentration for half-maximal inhibition (IC50) in experiment [1] and in experiment [2] were 10.2 µM and 0.124 µM, respectively.
For the compound `CCCCC(C(=O)c1ccc(C)cc1)N1CCCC1.Cl` (stereo not drawn) [4-CH3 α-PHP (4)], the “DAT Selectivity” value in experiment [2] turned out to be 83 fold.
In turn, `CCCCC(C(=O)c1ccc(Cl)cc1)N1CCCC1.Cl` (stereo not drawn) [4-Cl α-PHP (7), 1-(4-Chlorophenyl)-2-(pyrrolidin-1-yl)hexanone Hydrochloride] showed an IC50 in experiment [1] of 10.1 µM. For the same compound, in experiment [2], the “DAT Selectivity” value is on record as 55 fold and the IC50 was 0.184 µM.
`CNC(C)C(=O)c1ccc(OC)cc1` (centres unmarked) [4-OCH3 10]: in the experiment on DAT [3] (DAT release), the “fold lower potency as a releasing agent than its parent, 10” value is given as 40 fold. Further, the “SERT versus DAT selectivity” value in the experiment on DAT [3] (releasing agent) is given as 4 fold.
Take `CCCCC(C(=O)c1ccc(OC)cc1)N1CCCC1.Cl` (stereo not drawn) [4-OCH3 α-PHP (5), 1-(4-Methoxyphenyl)-2-(pyrrolidin-1-yl)hexanone Hydrochloride]: the IC50 in experiment [1] was 15.2 µM. Besides, in experiment [2], the “DAT Selectivity” value was found to be 200 fold and it took 0.075 µM to reach half-maximal inhibition (IC50).
As to `CNC(C)C(=O)c1ccccc1` (centres unmarked) [Compound 10, methcathinone], the EC50 with DAT [3] is 0.0135 µM.
In the case of `CCCCC(C(=O)c1ccccc1)N1CCCC1` (stereo not drawn) [α-PHP (1), 1-phenyl-2-(pyrrolidin-1-yl)hexanone], the IC50 in experiment [1] is > 30 µM. Moreover, in experiment [2], the “DAT Selectivity” value is recorded as >300 fold and half-maximal inhibition (IC50) required 0.097 µM.

(Values after paper PMC10670441 (ACS chemical neuroscience, 2023).)
